# Sampled rows, rich in hits. Any-hit rate of the full collection: about 3.4%.
# DTT redox prof – compounds producing H2O2 with reducing agent – biochemical, NIH compound library profiling, artefact control for MLSCN library redox annotation, primary screen. DTT-dependent redox cycling H2O2, phenol red/HRP absorbance; 100% = 100 µM peroxide control, 0% = buffer. activation, % at 10 µM. actives 0.03% (n = 200,000);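 active = activation of at least 50% relative to the plate's high and low controls in the primary single-dose screen; inactive = activation below 50%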;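 note: compound incubated with DTT at 0.8 mM final as the reducing agent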
# ROMK mod – ROMK potassium channel modulators, primary screen, cell-based, thallium flux, MLSMR library; Tet-inducible ROMK, thallium flux fluorescence; actives lie on both sides; actives 2% (n = 130,000); ATP-sensitive inward rectifier potassium channel 1 (Homo sapiens), P48048; AID 1918, 2009; B-score at 10 µM;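 active = signal ratio slope over the read window, or its plate-corrected B-score, at least 3 SD from the plate mean, either direction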;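 note: B-score of the F/F0 ratio slope over 7 to 12 s after thallium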
# KCC2 mod – KCC2 cotransporter modulators, thallium flux, primary screen, cell-based, HEK293 KCC2, FluoZin-2 fluorescence, MLSMR. Solute carrier family 12 member 5 (Homo sapiens), Q9H2X9. KCC2 cells, thallium flux FluoZin-2 fluorescence. B-score of Tl+ flux slope (higher = more flux/activation; lower = inhibition) at 10 µM. actives 2.2% (n = 190,000);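 active = thallium flux slope and its plate-corrected score both differing from the plate sample mean at a set confidence after two filtering rounds, in either direction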;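 note: slope of fluorescence scaled to starting intensity during 10 to 20 s after thallium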
# Mdm2 ligase inh – MDM2-luciferase reporter signal enhancers, primary screen, MDM2 E3 ligase inhibitor project, cell-based, luminescence, 1536-well. cell-based MDM2 ubiquitination luciferase reporter, 2 h; 0 = plate control, 100 = twice control, blank-subtracted. signal enhancement, % at 5 µM. actives 0.11% (n = 210,000). AID 1230, 2008;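 active = signal enhancement of 30% or more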;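 note: luminescence tracks abundance of the self-degrading MDM2-luciferase fusion protein; higher signal means inhibition of MDM2 E3 ligase activity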
#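 Timing – 2 h compound exposure at 37 °C · Assay system – mammalian cells stably expressing self-ubiquitinating, self-degrading MDM2 E3–luciferase fusion · Amount – 2000 cells seeded into each well · Measure – % luminescence enhancement versus blank-corrected plate control mean · Measured by – SteadyLite luminescence, 15 min reagent step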
# PKD1 inh – inhibitors of human PKD1 kinase, biochemical, fluorescence polarization. PKD1 kinase fluorescence polarization assay. inhibition, % (concentration not given with the values). actives 0.056% (n = 200,000). AID 797, 2007; in the data active = inhibition above about 50%
# p97 ATPase inh – inhibitors of human p97 ATPase, primary screen, biochemical | AID 1481, 2009 | actives 0.42% (n = 220,000) | recombinant p97 ATPase, Kinase-Glo ATP luminescence, 3 h | inhibition, % at 8 µM; in the data active = inhibition above about 15%;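 note: 0% = DMSO vehicle and 100% = wells lacking enzyme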
# FP interf 140K – fluorescence polarization interference in PKD1 assay, artefact control for PKD1 inhibitor project, biochemical, 140K library. shares compounds with PKD1 inh. PKD1 FP assay interference counter-screen. inhibition, % at 10 µM. 85 tested, under 10 active; call rule not given here
# Starred values were filed as active, the others as inactive; x = no result given.
SMILES,DTT redox prof,ROMK mod,KCC2 mod,Mdm2 ligase inh,PKD1 inh,p97 ATPase inh,FP interf 140K
NNC(=O)CCc1nc2ccccc2[nH]1,-1.8,0.876,1.73,-14.9,-1.9,-4.7,x
O=C1CC(N2CCN(c3ccccc3Cl)CC2)C(=O)N1c1cccc(F)c1 (centres undefined),-3.1,x,-0.533,1.3,109.0*,2.7,-10.6
O=C1NCCCc2c1oc1ccc(O)cc21,-0.9,x,0.413,-15.0,100.2*,-1.9,-12.1
O=C1CC(=O)N(CCc2ccccc2)C(=O)N1CCc1ccccc1,1.9,0.364,-1.77,-14.6,12.2,-5.7,x
CCn1c(=O)c(=O)[nH]c2cc(C(=O)NC3CC3)ccc21,-1.0,0.782,0.533,-2.6,-6.0,-2.2,x
Nc1nnc(SCCCC(=O)c2ccc(F)cc2)s1,0.6,x,-0.45,-10.8,64.7*,0.0,-11.0
O=C(CSc1ccccn1)N1CCOCC1,-0.2,0.149,0.00451,3.6,3.3,4.3,x
CCc1nnc(NC(=O)C2(C)COC(c3ccccc3)OC2)s1 (centres undefined),0.1,-0.617,-0.148,-13.9,-4.8,-0.7,x
CC(=O)N1CCN(C(=S)NCCc2ccccc2)CC1,-0.4,0.0523,1.1,x,3.8,5.0,x
Cc1c(N/N=C(\C#N)C(=O)c2ccccc2)c(=O)n(-c2ccccc2)n1C,-0.5,x,0.82,-3.5,54.9*,0.5,2.5
CN(C)CCOc1ccc2c(c1)Sc1ccccc1CC2=O,-0.2,-1.73,0.384,1.1,58.7*,2.0,-17.2
NC(N)=NC(=O)c1nc(Cl)c(N)nc1N,0.2,x,-0.339,x,80.0*,-1.0,-1.1
CC(=O)Cn1nnc2sc(-c3ccccc3)cc2c1=O,-0.1,0.0686,-1.03,-4.4,-2.5,4.9,x
Nc1nc2ccccc2n1/N=C/c1ccc([N+](=O)[O-])s1,0.4,0.629,-0.195,-23.3,52.5*,6.4,-12.1
COc1ccccc1NC(=O)CCN1C(=O)C2CC=C(Cl)CC2C1=O (centres undefined),-0.8,x,0.677,2.6,-5.0,4.4,x
C=C(C)CNC(=S)Nc1cccc(S(=O)(=O)NC2=NCCC2)c1,0.0,0.0793,0.882,-7.4,0.0,-1.7,x
C=CCOc1cccc(C2C(C(=O)c3ccc(C)o3)=C(O)C(=O)N2c2nccs2)c1 (centres undefined),2.3,x,x,-40.6,76.0*,7.3,54.1*
c1ccc2oc(C3=NNC(=NC4CC4)SC3)cc2c1,-0.3,0.0334,0.322,-81.3,-5.7,2.6,x
CCn1c(=O)c(C(=O)NCCc2ccccc2)c(O)c2ccccc21,0.4,-0.152,0.56,-11.6,-8.4,-3.3,x
O=C(COC(=O)c1cccc(Br)c1)NCCc1ccc(F)cc1,0.0,-1.24,-1.38,2.7,-0.9,-5.6,x
N#Cc1ccc(/C=N/NC(=S)Nc2ccc(S(=O)(=O)N3CCOCC3)cc2)cc1,x,x,1.18,x,x,3.9,x
Cc1ccc(C(=O)NNC2=Nc3cccc4cccc2c34)cc1,1.0,x,0.461,-6.0,53.7*,2.4,-7.9
CS(=O)(=O)N1CCN(c2ccccc2NC(=O)c2ccc(Br)o2)CC1,2.7,x,-1.14,-1.2,95.9*,4.4,-9.4
Nc1nc2ccccc2n1/N=C/c1ccc(-c2ccccc2)o1,-3.2,0.133,x,-8.9,-8.6,-1.2,x
CCCn1c(N)c(C(=O)COC(=O)c2c(C)noc2C)c(=O)n(C)c1=O,1.7,0.424,-0.871,-15.7,-3.8,7.7,x
SMILES,DTT redox prof,ROMK mod,KCC2 mod,Mdm2 ligase inh,PKD1 inh,p97 ATPase inh,FP interf 140K
CCC(=O)Nc1c2c(nn1-c1ccccc1C)CSC2,3.9,x,-0.382,-2.4,80.8*,-2.3,-9.4
Cc1ccc(/C=N/NC(=O)c2c[nH]c3ccccc23)o1,1.2,-0.301,-1.07,-11.5,15.0,-4.1,x
CC1CC(C)CN(S(=O)(=O)c2ccc3c(c2)n(C)c(=O)c(=O)n3C)C1 (centres undefined),x,x,0.671,-8.8,x,8.5,x
CN(C)c1ccc(NC(=S)N2CCN(c3ncc(C(F)(F)F)cc3Cl)CC2)cc1,x,x,0.346,-11.4,x,4.5,x
COC(=O)c1ccccc1OCC(=O)NC1CCCCC1,0.1,-0.0341,0.0152,4.7,84.9*,-4.3,-12.1
Nc1nc2ccccc2n1/N=C/c1cccnc1,1.4,2.19*,-0.00234,-4.0,68.8*,1.0,-14.7
O=C(c1cc(-c2ccccc2)nc2ccccc12)N1CCN(c2ccccn2)CC1,-0.8,-1.62,-1.07,-16.5,93.2*,-6.6,-12.7
Nc1nc2ccc([N+](=O)[O-])c(N)c2s1,1.9,x,x,-11.2,97.0*,6.4,-13.9
Clc1ccc(Nc2ccc(-n3ccnc3)nn2)cc1Cl,-3.8,x,0.749,-35.9,51.8*,-2.7,-5.5
O=C1CC(N2CCN(c3ccccc3Cl)CC2)C(=O)N1c1ccc(F)cc1 (centres undefined),1.5,-0.762,0.807,-5.9,51.3*,5.3,-11.7
